We go through 9 molecules from article PMC4201300 (Biochemistry, 2014).

Square brackets hold non-standard residues; d marks the D form. Peptide text beside a SMILES is read from it. pT = C[C@@H](OP(=O)(O)O)[C@H](N)C(=O)O

Experiment [1] addresses T1, Pellino3b FHA domain (amino acids 2–304) (Homo sapiens, UniProt Q8N2H9).
T1 sequence (Q8N2H9 2-304 isoform Q8N2H9-2): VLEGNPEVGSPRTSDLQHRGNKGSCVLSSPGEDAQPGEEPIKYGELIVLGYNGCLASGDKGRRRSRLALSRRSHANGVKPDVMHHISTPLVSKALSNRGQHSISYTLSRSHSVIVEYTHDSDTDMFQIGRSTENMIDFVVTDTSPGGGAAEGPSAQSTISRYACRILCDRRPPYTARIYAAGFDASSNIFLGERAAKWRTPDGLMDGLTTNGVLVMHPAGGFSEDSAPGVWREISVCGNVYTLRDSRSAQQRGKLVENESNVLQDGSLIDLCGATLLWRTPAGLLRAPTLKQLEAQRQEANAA
Kind of experiment: Fluorescence polarization peptide binding assay, Pellino3b FHA domain. To be noted: ratio of KD values. The method, boiled down:
(§1)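 His6-tagged FHA domains were expressed in E. coli BL21(DE3) pLys. The tag was removed with TEV during dialysis (4 °C for Pellino1, 22 °C for Pellino3a/3b), then cation exchange (pH 6 Pellino1/3b, pH 5.5 Pellino3a) and gel filtration. 50 nM N-terminally fluorescein-labelled phosphopeptide was titrated with 0–190 μM domain in PBS pH 7.4 at 25 °C. Baseline-corrected polarization was fit to a simple isotherm; mean KD from ≥3 experiments, expressed relative to pT141+3Y KD.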
In general terms: In fluorescence polarisation assays a small probe gives low polarisation when free and higher when bound to something large.

Experiment [2] addresses T2, Pellino1 FHA domain (amino acids 2–287) (Mus musculus, UniProt Q8C669).
T2 sequence (Q8C669 2-287): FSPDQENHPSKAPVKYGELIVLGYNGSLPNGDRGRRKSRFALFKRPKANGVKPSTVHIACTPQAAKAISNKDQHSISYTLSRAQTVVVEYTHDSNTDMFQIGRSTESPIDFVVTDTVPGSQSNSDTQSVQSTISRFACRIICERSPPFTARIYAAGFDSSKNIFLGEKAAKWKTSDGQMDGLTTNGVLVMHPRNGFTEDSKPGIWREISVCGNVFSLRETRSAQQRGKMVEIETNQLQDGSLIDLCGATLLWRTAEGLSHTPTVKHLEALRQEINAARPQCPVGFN
Nature of the experiment: Fluorescence polarization peptide binding assay, Pellino1 FHA domain. To be noted: ratio of KD values. The method, boiled down:
as §1

Experiment [3] concerns the target T3, Pellino3a FHA domain (amino acids 40–305) (Homo sapiens, UniProt Q8N2H9).
T3 sequence (Q8N2H9 40-305): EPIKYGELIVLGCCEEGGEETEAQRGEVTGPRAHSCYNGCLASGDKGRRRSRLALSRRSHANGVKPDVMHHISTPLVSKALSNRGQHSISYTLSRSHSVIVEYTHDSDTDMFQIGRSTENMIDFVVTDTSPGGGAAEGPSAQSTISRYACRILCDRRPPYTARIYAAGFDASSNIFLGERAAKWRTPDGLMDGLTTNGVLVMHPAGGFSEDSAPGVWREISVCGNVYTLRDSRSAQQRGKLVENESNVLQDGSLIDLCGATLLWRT
Nature of the experiment: Fluorescence polarization peptide binding assay, Pellino3a FHA domain. To be noted: ratio of KD values. In a few lines:
as §1

For experiment [4], the target named is T4, Pellino2 FHA domain (amino acids 15–275 of Pellino2) (Homo sapiens, UniProt Q9HAT8).
T4 sequence (Q9HAT8 15-275): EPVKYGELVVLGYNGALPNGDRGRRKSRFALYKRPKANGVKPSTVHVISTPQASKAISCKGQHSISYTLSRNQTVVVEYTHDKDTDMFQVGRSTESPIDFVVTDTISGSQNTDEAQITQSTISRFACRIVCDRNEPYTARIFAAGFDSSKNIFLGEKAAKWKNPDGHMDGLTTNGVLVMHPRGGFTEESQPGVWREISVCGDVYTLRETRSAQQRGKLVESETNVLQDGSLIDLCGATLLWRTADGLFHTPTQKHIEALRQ
Nature of the experiment: Fluorescence polarization peptide binding assay, Pellino2 FHA domain. To be noted: for fold change in KD relative to pT141+3Y (preference for the pTxxY motif): binding weaker than for pT141+3Y, Figure 4A.

Experiment [5] deals with Pellino2 (UniProt Q9HAT8). Kind of experiment: GST pull-down from lysate, Xpress and pT blots. The conditions noted are these: reference: wild-type IRAK1-197; sites T141.
Experiment [6] deals with Pellino2 FHA domain, 15-275 (UniProt Q9HAT8). Nature of the experiment: fluorescence polarization titration. The conditions noted are these: reference: pT141+3S peptide (native S144); sites S144.
In experiment [7] the target is IRAK1pT141 peptide (amino acids 137–145 of IRAK1 with phosphothreonine at 141) (human) (UniProt P51617). Nature of the experiment: fluorescence polarisation.
In experiment [8] the target is T5, Pellino1 FHA domain (amino acids 2–287, mouse) (mouse, UniProt Q8C669 2-287).
T5 sequence (looked up): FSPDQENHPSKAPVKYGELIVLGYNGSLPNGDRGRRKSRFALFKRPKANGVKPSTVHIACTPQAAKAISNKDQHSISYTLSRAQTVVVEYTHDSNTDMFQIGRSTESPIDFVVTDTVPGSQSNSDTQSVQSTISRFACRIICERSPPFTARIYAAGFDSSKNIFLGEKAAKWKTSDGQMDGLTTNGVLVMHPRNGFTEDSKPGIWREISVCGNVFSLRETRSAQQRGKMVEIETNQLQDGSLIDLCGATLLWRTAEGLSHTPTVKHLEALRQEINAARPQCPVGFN
Nature of the experiment: fluorescence polarisation.

Experiment [9] addresses T6, Pellino3b FHA domain (amino acids 2–304) (human, UniProt Q8N2H9-2 2-304).
T6 sequence (looked up): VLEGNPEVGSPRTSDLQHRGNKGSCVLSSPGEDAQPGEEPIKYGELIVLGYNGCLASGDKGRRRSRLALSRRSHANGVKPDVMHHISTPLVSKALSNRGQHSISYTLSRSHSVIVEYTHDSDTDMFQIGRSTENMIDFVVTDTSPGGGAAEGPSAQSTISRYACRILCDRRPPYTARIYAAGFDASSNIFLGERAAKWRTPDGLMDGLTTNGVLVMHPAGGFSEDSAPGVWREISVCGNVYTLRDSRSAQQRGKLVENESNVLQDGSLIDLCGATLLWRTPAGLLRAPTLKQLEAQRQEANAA
Nature of the experiment: fluorescence polarisation.

Experiment [10] addresses scrambled version of the pT141 peptide. Kind of experiment: fluorescence polarisation.
Experiment [11] deals with T7, Pellino2 FHA domain (amino acids 15–275 of Pellino2) (human, UniProt Q9HAT8 15-275).
T7 sequence (looked up): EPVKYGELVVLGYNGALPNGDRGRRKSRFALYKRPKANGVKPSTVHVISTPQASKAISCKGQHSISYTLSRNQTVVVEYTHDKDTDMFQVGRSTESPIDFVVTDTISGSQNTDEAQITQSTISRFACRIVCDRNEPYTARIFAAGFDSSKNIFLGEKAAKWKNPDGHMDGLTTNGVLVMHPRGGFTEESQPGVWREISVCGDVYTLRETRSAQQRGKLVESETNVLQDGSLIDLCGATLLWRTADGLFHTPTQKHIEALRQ
Nature of the experiment: fluorescence polarisation.

Sequence of Pellino2 FHA domain, 15-275 (Q9HAT8 whole entry, looked up, the tested form may be a part): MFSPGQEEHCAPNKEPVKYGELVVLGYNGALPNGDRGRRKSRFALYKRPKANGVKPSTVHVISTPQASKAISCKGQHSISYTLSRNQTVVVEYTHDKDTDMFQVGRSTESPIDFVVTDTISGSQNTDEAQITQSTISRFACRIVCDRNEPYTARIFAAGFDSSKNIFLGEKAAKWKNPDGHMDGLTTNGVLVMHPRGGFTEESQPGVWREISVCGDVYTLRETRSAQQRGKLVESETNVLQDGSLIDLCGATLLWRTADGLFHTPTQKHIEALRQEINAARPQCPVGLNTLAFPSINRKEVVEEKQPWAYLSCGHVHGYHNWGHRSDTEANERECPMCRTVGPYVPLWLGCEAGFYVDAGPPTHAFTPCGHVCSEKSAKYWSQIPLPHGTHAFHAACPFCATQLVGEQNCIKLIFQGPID
Sequence of IRAK1pT141 peptide (amino acids 137–145 of IRAK1 with phosphothreonine at 141) (human) (P51617 whole entry, looked up, the tested form may be a part): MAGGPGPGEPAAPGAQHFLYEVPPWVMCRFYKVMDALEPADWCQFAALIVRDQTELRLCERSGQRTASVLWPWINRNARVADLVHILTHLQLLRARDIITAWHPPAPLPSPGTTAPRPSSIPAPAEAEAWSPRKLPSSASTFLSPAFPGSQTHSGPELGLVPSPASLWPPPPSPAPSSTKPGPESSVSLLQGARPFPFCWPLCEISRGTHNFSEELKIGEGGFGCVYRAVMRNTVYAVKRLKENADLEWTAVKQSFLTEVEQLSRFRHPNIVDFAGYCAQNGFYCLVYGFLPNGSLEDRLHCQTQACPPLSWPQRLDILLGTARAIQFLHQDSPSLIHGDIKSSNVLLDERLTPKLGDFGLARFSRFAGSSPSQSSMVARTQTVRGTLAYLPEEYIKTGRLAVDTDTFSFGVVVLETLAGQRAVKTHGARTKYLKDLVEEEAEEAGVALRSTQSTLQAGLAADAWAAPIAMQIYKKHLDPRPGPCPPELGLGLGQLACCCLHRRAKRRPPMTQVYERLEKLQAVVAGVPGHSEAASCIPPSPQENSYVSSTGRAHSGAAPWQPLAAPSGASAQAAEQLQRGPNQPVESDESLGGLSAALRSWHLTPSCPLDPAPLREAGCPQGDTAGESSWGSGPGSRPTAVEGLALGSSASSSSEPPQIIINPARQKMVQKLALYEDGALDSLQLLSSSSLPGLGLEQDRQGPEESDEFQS

With `CC(C)C[C@H](NC(=O)[C@H](Cc1ccccc1)NC(=O)[C@@H](NC(=O)[C@H](CO)NC(=O)[C@H](CO)NC(=O)[C@H](C)NC(=O)[C@H](CO)NC(=O)[C@@H](N)Cc1ccc(O)cc1)[C@@H](C)OP(=O)(O)O)C(=O)N[C@@H](CC(=O)O)C(=O)N1CCC[C@H]1C(N)=O` [IRAK1pT141+3D] (H-YSASS[pT]FLDP-NH2; N-terminus assumed), the “times weaker binding than for the pT141+3Y peptide” value in experiment [1], in experiment [2] and in [3] was “at least 13 times” in each case. Further, the “fold change in KD relative to pT141+3Y (preference for the pTxxY motif)” value in experiment [4] was 23 fold.

Regarding `CC[C@H](C)[C@H](NC(=O)[C@H](CC(C)C)NC(=O)[C@H](Cc1ccccc1)NC(=O)[C@@H](NC(=O)[C@H](CO)NC(=O)[C@H](CO)NC(=O)[C@H](C)NC(=O)[C@H](CO)NC(=O)[C@@H](N)Cc1ccc(O)cc1)[C@@H](C)OP(=O)(O)O)C(=O)N1CCC[C@H]1C(N)=O` [IRAK1pT141+3I] (H-YSASS[pT]FLIP-NH2; N-terminus assumed), the “fold change in KD relative to pT141+3Y (preference for the pTxxY motif)” value in [4] is recorded as 12 fold.

As for `CC(C)C[C@H](NC(=O)[C@H](Cc1ccccc1)NC(=O)[C@@H](NC(=O)[C@H](CO)NC(=O)[C@H](CO)NC(=O)[C@H](C)NC(=O)[C@H](CO)NC(=O)[C@@H](N)Cc1ccc(O)cc1)[C@@H](C)OP(=O)(O)O)C(=O)N[C@@H](Cc1ccc(O)cc1)C(=O)N1CCC[C@H]1C(N)=O` [IRAK1pT141+3Y] (H-YSASS[pT]FLYP-NH2; N-terminus assumed), in [4] (ratio of KD values), the “KD fold stronger than that for pT141+3S” value turned out to be 4.6 fold.

With IRAK1 1-197 (from UniProt P51617) T141A, in [5], the “binding against the reference” value is “weaker”.

In turn, “IRAK1 137-145 (from UniProt P51617) pT141+3D peptide” yielded a fold change (fold weaker KD) in experiment [6] of 5.

What is called Kd is a measure of binding affinity in units of concentration. Molecule “Pellino2 FHA domain (amino acids 15–275 of Pellino2) (from UniProt Q9HAT8 15-275) (domain or fragment)” returned a Kd in [7] of 820 nM.

For fluorescein-YSSAS[pT]FLIP-NH2 (also: fluorescein: FITC or 5,6-FAM) [pT141+3I peptide (IRAK1pT141 with isoleucine at position +3)], the Kd in experiment [8] was 1800 nM. In addition, in experiment [9], the binding result is recorded as “binds”.

B1: Pellino2 FHA domain (amino acids 15–275 of Pellino2) (domain or fragment)
chain: EPVKYGELVVLGYNGALPNGDRGRRKSRFALYKRPKANGVKPSTVHVISTPQASKAISCKGQHSISYTLSRNQTVVVEYTHDKDTDMFQVGRSTESPIDFVVTDTISGSQNTDEAQITQSTISRFACRIVCDRNEPYTARIFAAGFDSSKNIFLGEKAAKWKNPDGHMDGLTTNGVLVMHPRGGFTEESQPGVWREISVCGDVYTLRETRSAQQRGKLVESETNVLQDGSLIDLCGATLLWRTADGLFHTPTQKHIEALRQ
With B1, in experiment [10], the fold weaker affinity than for pT141 is greater than 100 fold.

Consider fluorescein-YSSAS[pT]FLYP-NH2 (also: fluorescein: FITC or 5,6-FAM) [pT141+3Y peptide (IRAK1pT141 with tyrosine at position +3)], for which the Kd came out at 180 nM in [11] and 770 nM in [8]. For the same molecule, the binding result in [9] was “binds”.
